# Source: PubChem BioAssay
# Rows were chosen to be rich in hits. Some 4.9% of all compounds tested hit in one or more screens of this group.
# STAT1 act = STAT1 signaling activation; activation (% of control), % at 5.5 µM; AID 932; 2.6% of 200,000 active; NIH 3T3 STAT1-luciferase reporter, IFN-gamma, luminescence; 100% = IFN-gamma alone, no compound;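 active = activation above the screen-wide mean activation plus 3 SD, cut at about 130% in these data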
# STAT1 blocker = reduces IFN-gamma driven STAT1 reporter signal | NIH 3T3 STAT1-luciferase reporter, luminescence | inhibition, % at 5.5 µM | 0.35% of 200,000 active;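 active = inhibition above a set limit, the mean inhibition across all tested compounds plus 3 SD, cut at about 34% in these data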
# NF-kB neuron act = NF-kB expression increase, human neuronal cells. NF-kB reporter expression; active compounds read high. fold change at 12.5 µM. 1.6% of 190,000 active; in the data active = fold change above about 3.3
# STAT3 inh-1 = reduces IL-6 driven STAT3 reporter signal; AID 862; U3A cells, IL-6 STAT3-luciferase reporter, luminescence; host cell line lacks STAT1; inhibition, % at 5.5 µM; 0.89% of 190,000 active;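 active = inhibition above the mean inhibition across all screened compounds plus 3 SD, cut at about 44% in these data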
# APP 5'UTR act = activates APP 5'UTR luciferase reporter; SH-SY5Y APP 5'UTR luciferase reporter, luminescence; zero percent = DMSO vehicle wells; activation, % at 2 µM; 1% of 190,000 active;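 active = activation above a set limit, based on mean plus 3 SD of controls, cut at about 140% in these data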
# STAT3 activator = activators of IL-6 induced STAT3 signaling. U3A cells, IL-6 STAT3-luciferase reporter, luminescence; 100% = signal with IL-6 EC80 alone. activation (% of control), % at 5.6 µM. 0.91% of 190,000 active. AID 871;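 active = activation above the screen-wide mean of compound activation plus 3 SD, cut at about 130% in these data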
#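 system = STAT3-luciferase reporter U3A cells | reagent = IL-6 stimulus at 33 ng/mL final | timing = 1 h compound pre-exposure, 6 h IL-6 stimulation, 37 °C | measured by = luminescence | evaluation = % activation versus median of IL-6-stimulated wells | control set = IL-6-only wells as 100% reference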
# STAT3 inh-2 = STAT3 inhibition, confirmation assay. shares compounds with STAT3 inh-1. U3A cells, IL-6 STAT3 luciferase reporter, luminescence; cell line lacks STAT1. inhibition, % at 5.7 µM. 45% of 1,200 active;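 active = inhibition above the hit cutoff computed for the primary STAT3 screen, cut at about 44% in these data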
# NFkB inh 2 = counter-screen for STAT3 inhibitors: NF-kappaB inhibition; shares compounds with STAT3 inh-1; HEK293T NF-kB luciferase reporter, TNF-alpha induced; inhibition, % at 5.7 µM; 36% of 1,200 active; AID 1308;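 active = inhibition above the mean of solvent-only control wells plus 3 SD, cutoff set per campaign, cut at about 13% in these data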
# STAT1 inh 2 = STAT1 inhibition in STAT3 inhibitor counter-screen; shares compounds with STAT3 inh-1; NIH 3T3 STAT1-luciferase reporter, IFN-gamma induced, luminescence; inhibition, % at 5.7 µM; 27% of 1,200 active; AID 1317;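 active = inhibition above the mean plus 3 SD of solvent-only control wells, limit set per screening run, cut at about 16% in these data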
# STAT1 activ conf = STAT1 activation, confirmation assay | shares compounds with STAT1 act | NIH 3T3 STAT1-luciferase reporter, IFN-gamma potentiation, luminescence; 100% = IFN-gamma EC80 alone, no compound | activation (% of control), % at 5.7 µM | 97% of 1,200 active;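 active = activation above a set limit carried over from the earlier primary STAT1 screen, cut at about 140% in these data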
# NFkB act STAT1ct = NF-kappaB activation in STAT1 activator counter-screen; 43% of 1,200 active; shares compounds with STAT1 act; activation (% of control), % at 5.7 µM; HEK293T NF-kB luciferase reporter, TNF-alpha stimulated, luminescence; 100% = TNF-alpha with vehicle only; AID 1306;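 active = activation above the mean of solvent-only control wells plus 3 SD, set per campaign, cut at about 130% in these data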;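 also: TNF-alpha given at a submaximal dose yielding about 80% of full reporter signal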
# STAT3 act STAT1c = activates human STAT3, counter-screen to STAT1 activators. shares compounds with STAT1 act. U3A cells STAT3-luciferase reporter, IL-6, luminescence; cells lack STAT1; 100 = IL-6 alone, no compound effect. activation (% of control), % at 5.7 µM. 46% of 1,200 active. AID 1316;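 active = activation above the solvent-only control well mean plus 3 SD, set per plate batch, cut at about 110% in these data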;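 also: higher means more STAT3 reporter activation so hits are non-selective activators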
# Numbers stand for hits; . = inactive; / = no result shown.
SMILES,STAT1 act,STAT1 blocker,NF-kB neuron act,STAT3 inh-1,APP 5'UTR act,STAT3 activator,STAT3 inh-2,NFkB inh 2,STAT1 inh 2,others
S=c1[nH]c(-c2ccccc2)cn1/N=C/c1ccccc1Br,.,.,.,.,.,.,/,/,/,
COc1ccc(C(=O)N=c2nc3ccccn3s2)cc1,182,.,.,57,.,.,.,.,.,STAT1 activ conf=313;NFkB act STAT1ct=.;STAT3 act STAT1c=.
CCN(CC)S(=O)(=O)c1ccc(C(=O)OCC(=O)Nc2ccc(-c3nc4ccc(C)cc4s3)cc2)cc1,153,.,.,47,151,.,.,.,.,STAT1 activ conf=175;NFkB act STAT1ct=.;STAT3 act STAT1c=.
CC(C)COc1ccc(C(=O)Nc2scc(-c3ccc(Cl)cc3Cl)c2C(N)=O)cc1,.,.,.,49,.,.,.,.,.,
Cc1cc(C)c(OCC(=O)Nc2nnc(-c3ccco3)o2)c(C)c1,.,.,.,.,.,.,/,/,/,
S=C(NCCCN1CCOCC1)Nc1ccc(-c2nc3ccccc3[nH]2)cc1,.,.,.,.,.,.,/,/,/,
CCOC(=O)COc1ccc(S(=O)(=O)NCc2ccco2)cc1,.,.,.,.,.,.,/,/,/,
COc1ccc(/C=N/Nc2cc(OC)ncn2)cc1,152,.,6.8,51,203,.,.,.,.,STAT1 activ conf=228;NFkB act STAT1ct=.;STAT3 act STAT1c=.
Cc1sc(NC(=O)c2oc3ccccc3c2C)c(C#N)c1C,.,.,.,.,.,.,/,/,/,
O=C(CC(Nc1ccccc1Cl)C(=O)O)c1ccccc1 (centres undefined),.,.,.,62,172,.,.,.,.,
NC(=O)c1ccccc1N/C=C/C(=O)c1ccc(Cl)cc1,.,.,6.9,60,148,.,.,.,.,
CC(=O)/C(N=Nc1ccc2c(c1)OCCO2)=C(\C)O,.,.,.,68,.,.,.,.,.,
C/C(Cc1ccccc1)=N\NC(=O)C1CCCCC1,.,.,.,.,.,.,/,/,/,
CCOC(=O)/C(C#N)=C\c1cc(C)n(-c2ccccc2)c1C,165,.,.,45,136,.,.,.,.,STAT1 activ conf=238;NFkB act STAT1ct=.;STAT3 act STAT1c=115
O=C(Oc1cccc(Nc2ncnc3ccccc23)c1)c1ccccc1Cl,.,.,.,54,.,.,48,.,.,
Cc1cc(C)nc(Nc2n[nH]c(-c3ccc(C(C)(C)C)cc3)n2)n1,.,.,.,47,.,.,.,.,.,
Cc1c(O)c(=O)ccn1C,.,.,.,.,.,.,/,/,/,
Cc1ccc(-n2c(=O)[nH]c3ncccc3c2=O)cc1,.,.,.,.,.,.,/,/,/,
Cc1cccc(Nc2ncnc3ccccc23)c1,.,.,.,.,.,.,/,/,/,
O=C(C1CCC(C(=O)N2CCc3ccccc32)CC1)N1CCc2ccccc21 (centres undefined),.,.,.,.,.,.,/,/,/,
O=C(Nc1ccccc1)c1cc([N+](=O)[O-])ccc1NCc1cccnc1,.,.,.,.,.,.,/,/,/,
O=[N+]([O-])c1ccc(/C=N/N=C/c2ccc([N+](=O)[O-])o2)o1,182,.,.,58,.,.,.,.,.,STAT1 activ conf=135;NFkB act STAT1ct=138;STAT3 act STAT1c=.
CC1(C)CC2CC(C)(CN2S(=O)(=O)c2ccc(C(=O)Nc3ccc(Cl)c(S(=O)(=O)N4CCOCC4)c3)cc2)C1 (centres undefined),.,.,.,45,.,.,50,22,.,
CCOC(=O)C1(Cc2ccccc2)CCN(Cc2ccc3cc(NC(C)=O)ccc3n2)CC1,.,.,.,.,.,.,/,/,/,
CCOc1cccc(NC(=O)Cc2cccs2)c1,.,.,.,.,.,.,/,/,/,
SMILES,STAT1 act,STAT1 blocker,NF-kB neuron act,STAT3 inh-1,APP 5'UTR act,STAT3 activator,STAT3 inh-2,NFkB inh 2,STAT1 inh 2,others
C=CCC1(C#N)C(SC)=NC2=C(C(=O)CC(C)(C)C2)C1c1ccc(Br)cc1 (centres undefined),.,.,.,.,.,.,/,/,/,
Cc1sc2ncnc(NCCc3ccc(S(N)(=O)=O)cc3)c2c1C,.,.,.,74,.,.,80,29,30,
c1ccc2c(c1)CCN(c1nc3ccccc3n3cnnc13)C2,.,.,.,.,.,.,/,/,/,
COc1cccc(-c2nn(C)c3sc(C(=O)NCc4ccco4)cc23)c1,.,.,.,.,.,.,/,/,/,
CCCc1ccc(OC(=O)c2cccs2)cc1,.,.,.,.,.,.,/,/,/,
Cc1ccsc1/C=C/c1ccc2ccccc2n1,.,.,5,46,177,.,46,20,.,
O=[N+]([O-])c1cc(Cl)ccc1Oc1ccc(-c2nnco2)cc1,.,.,/,.,.,.,/,/,/,
COc1cccc(-c2nnc(-c3ccc(C)o3)o2)c1,.,.,4.2,55,164,.,.,.,.,
CS(=O)(=O)N1CCc2cc(-c3csc(NC(=O)C(c4ccccc4)c4ccccc4)n3)ccc21,.,.,.,.,.,.,/,/,/,
COc1ccc2c(Cl)c(C(=O)NCC3CCCO3)sc2c1Cl (centres undefined),.,.,.,.,.,.,/,/,/,
c1ccc2oc(-c3csc(N4CCOCC4)n3)cc2c1,.,.,5.8,58,138,.,.,.,.,
Cc1cnc(NC(=O)c2sc3ccccc3c2Cl)s1,159,.,4.6,64,.,.,.,24,.,STAT1 activ conf=172;NFkB act STAT1ct=.;STAT3 act STAT1c=.
N#C/C(=C\c1ccc(N2CCOCC2)o1)c1nc2ccccc2[nH]1,160,.,.,66,156,.,.,.,.,STAT1 activ conf=255;NFkB act STAT1ct=.;STAT3 act STAT1c=.
Fc1cccc(F)c1/C=C/c1ccc2ccccc2n1,.,.,4.4,56,166,.,.,23,.,
